Tests used:
[1] = Hemolytic activity against human RBC incubated for 1 hr by microplate reader analysis; assay type: toxicity, cell-based, Erythrocyte; details: red blood cells (erythrocytes)
Summary of the method: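 Human red blood cells exposed to peptides up to 50 μM; hemolysis measured, IC50 derived where reached.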

SUD4 = experiment: Anti-cancer activity against human SU-DHL-4 cells incubated for 24 hrs by WST assay; assay type: functional, cell-based; details: SU-DHL-4, 24 h
Escherichia coli = experiment: Antimicrobial activity against Escherichia coli TOP10 incubated for 24 hrs by broth microdilution assay; assay type: functional
Staphylococcus aureus [2] = experiment: Antimicrobial activity against Staphylococcus aureus NE1740 harboring single transposon insertion mutation in staphopain A at 30 uM incubated for 18 hrs relative to control; assay type: functional
Summary of the method: (§1)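 CA-MRSA USA300 LAC derivative JE2 and single transposon insertion mutants derived from JE2, each lacking an extracellular protease gene, were exposed to peptides up to 30 μM. The read-out was percent growth inhibition. Peptides were dissolved in PBS, and tests were run in triplicate.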

[3] = Stability in simulated pore POPC lipid bilayer membrane; assay type: physicochemical
Summary of the method: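 Coarse-grained MD with the "scaled" Martini force field, peptides in POPC membrane, 51 μs. Counts transmembrane peptides at 51 μs. Water beads within 2 nm vertically of membrane centre and peptide–peptide interaction energy averaged over 48–51 μs. Contacts (salt bridge or stacking) scored below 0.8 nm and called stable if present ≥50% of the time.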

Staphylococcus aureus [4] = experiment: Antimicrobial activity against Staphylococcus aureus NE163 harboring single transposon insertion mutation in aureolysin at 30 uM incubated for 18 hrs relative to control; assay type: functional; summary of the method: as §1
Staphylococcus aureus [5] = experiment: Antimicrobial activity against Staphylococcus aureus NE1506 harboring single transposon insertion mutation in V8 protease at 30 uM incubated for 18 hrs relative to control; assay type: functional; summary of the method: as §1
Staphylococcus aureus [6] = experiment: Antimicrobial activity against Staphylococcus aureus NE934 harboring single transposon insertion mutation in staphopain B at 30 uM incubated for 18 hrs relative to control; assay type: functional; summary of the method: as §1
[7] = Toxicity against reconstructed human skin model assessed as irritation at 50 uM incubated for 1 hr followed by compound washout measured after 42 hrs by MTT assay; assay type: tissue-based, Skin of body
Summary of the method: (§2)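 Reconstructed human epidermis with stratum corneum, per OECD TG 439 skin irritation guideline. Tissues exposed 1 h to peptide at 50 μM, then 42 h post-treatment incubation. Viability read by MTT. Controls were SDS and melittin.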

[8] = Toxicity against reconstructed human skin model assessed as tissue viability at 50 uM incubated for 1 hr followed by compound washout measured after 42 hrs by MTT assay; assay type: tissue-based, Skin of body; details: read-out: Activity; summary of the method: as §2
Staphylococcus carnosus = experiment: Antimicrobial activity against Staphylococcus carnosus CCM 4838T incubated for 24 hrs by broth microdilution assay; assay type: functional

| Molecule | IC50 at 1 h [1] [µM] | inhibition at 30 µM (Staphylococcus aureus [2]) [%] | inhibition at 30 µM (Staphylococcus aureus [4]) [%] | inhibition at 30 µM (Staphylococcus aureus [5]) [%] | inhibition at 30 µM (Staphylococcus aureus [6]) [%] | further results |
| --- | --- | --- | --- | --- | --- | --- |
| CC1(C)S[C@@H]2[C@H](NC(=O)[C@H](N)c3ccccc3)C(=O)N2[C@H]1C(=O)O [AMPICILLIN] | 0.9 | – | – | – | – | – |
| CC[C@H](C)[C@H](NC(=O)CN)C(=O)NCC(=O)N[C@@H](C)C(=O)N[C@H](C(=O)N[C@@H](CC(C)C)C(=O)N[C@@H](CCCCN)C(=O)N[C@H](C(=O)N[C@@H](CC(C)C)C(=O)N[C@H](C(=O)N[C@H](C(=O)NCC(=O)N[C@@H](CC(C)C)C(=O)N1CCC[C@H]1C(=O)N[C@@H](C)C(=O)N[C@@H](CC(C)C)C(=O)N[C@H](C(=O)N[C@@H](CO)C(=O)N[C@@H](Cc1c[nH]c2ccccc12)C(=O)N[C@H](C(=O)N[C@@H](CCCCN)C(=O)N[C@@H](CCCNC(=N)N)C(=O)N[C@@H](CCCCN)C(=O)N[C@@H](CCCNC(=N)N)C(=O)N[C@@H](CCC(N)=O)C(=O)N[C@@H](CCC(N)=O)C(N)=O)[C@@H](C)CC)[C@@H](C)CC)[C@@H](C)O)[C@@H](C)O)C(C)C)C(C)C [MELITTIN] | – | – | – | – | – | IC50 (SUD4): ≤ 5 µM |
| H-RRRRLKKILKKLFQFINQLDNQLQDIRQNR-NH2 | 6.9 | – | – | – | – | – |
| H-KKKKLKKILKKLFQFIDQLINDLQNIKKKK-NH2 | > 50 | – | – | – | – | – |
| H-KNQNLDDILNQLFQFINQLKNQLQKIKKKK-NH2 | – | – | – | – | – | MIC (Escherichia coli): > 50 µM |
| H-KKKKLKKILKKLFQFINQLENQLQEIKQNK-NH2 | > 50 | – | – | – | – | – |
| H-KKKKLKKILKKLFSFISSLDSSLSDIKSSK-NH2 | – | < 45 | < 45 | < 45 | < 45 | Stability [3]: Stable |
| H-KKKKLKKILKKLFQFIQQLDQQLQDIKQQK-NH2 | > 50 | < 45 | < 45 | < 45 | < 45 | Activity [7]: Non-Toxic; viability at 1 h, 50 µM [8]: 100% |
| H-KKKKAKKAAKKAFQFANQADNQAQDAKQNK-NH2 | – | < 45 | < 45 | < 45 | < 45 | MIC (Escherichia coli): > 50 µM; MIC (Staphylococcus carnosus): > 50 µM |
| H-KKKKLKKILKKLFNFINNLDNNLNDIKNNK-NH2 | – | < 45 | < 45 | < 45 | < 45 | – |
